What all share (assay type): functional, cell-based
Assay [1] has as its system K562. Description: Induction of DNA damage in human K562 cells assessed as increase in gammaH2AX at 10 uM for 2 hrs by Western blotting analysis. Summed up:
(§1)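 K562 cells treated 2 h with drug (10 μM; also 1 and 5 μM), washed and lysed directly in SDS sample buffer. Lysates separated by SDS-PAGE and blotted to PVDF. Probed for γH2AX (1:1000) with β-actin loading control and IRDye 800CW anti-mouse secondary; infrared imaging. γH2AX normalized to actin. Etoposide was the positive control. At 10 μM: mean ± SD of three independent experiments.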

In assay [2] the test system is K562. Description: Induction of DNA damage in human K562 cells assessed as DNA double strand break measured by constant gel field electrophoresis. Summed up: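 Double-strand breaks resolved by constant-field gel electrophoresis and quantified as broken DNA relative to total DNA. Etoposide was the positive control. Mean ± SD of three independent experiments.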
In the next assay the test system is U2OS. As to the kind of experiment: Cytotoxicity against human U2OS cells incubated for 2 hrs by cell titre blue viability assay.
The test system of assay [3] is K562. As to the kind of experiment: Cytotoxicity against human K562 cells incubated for 2 hrs by cell titre blue viability assay. Particulars: K562, 2 h. Summed up:
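Viability read by CellTiter-Blue, normalized to untreated control and background-corrected. Media: K562 RPMI-1640, MelJuSo IMDM, U2OS DMEM, each with 8% FCS; 5% CO2, 37 °C.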

The test system of assay [4] is K562. As to the kind of experiment: Induction of DNA damage in human K562 cells assessed as increase in gammaH2AX at 1 to 5 uM for 2 hrs by Western blotting analysis. The settings on record: dose 1-5 µM. Summed up: as §1
In assay [5] the test system is MEL-JUSO. Description: Cytotoxicity against human MEL-JUSO cells incubated for 2 hrs by cell titre blue viability assay.
For assay [6], the system named is MEL-JUSO. As to the kind of experiment: Effect of chromatin damage activity in human MEL-JUSO cells stably expressing PAGFPH2A assessed as histone eviction measured upto 60 mins measured by confocal microscopic analysis.

Calls of active or inactive are those of the source. The rule behind the calls is not given here.

With `CC[C@@]1(O)C[C@H](O[C@H]2C[C@H](N)[C@H](O)[C@H](C)O2)c2c(O)c3c(c(O)c2[C@H]1C(=O)OC)C(=O)c1cccc(O)c1C3=O`, the result in the assay with K562 [1], in the assay with K562 [2] and in the assay with K562 [4] was Active. The IC50 was determined as 10000 nM in the assay with U2OS, 5320 nM in the assay with K562 [3] and 4290 nM in the assay on MEL-JUSO [5].
For the molecule `COc1cccc2c1C(=O)c1c(O)c3c(c(O)c1C2=O)C[C@@](O)(C(C)=O)C[C@@H]3O[C@H]1C[C@H](N)[C@H](O)[C@H](C)O1` [DAUNORUBICIN], the IC50 in the assay on U2OS is 61 nM; in the assay on MEL-JUSO [5], 286 nM.
As for `CC[C@]1(O)Cc2c(O)c3c(c(O)c2[C@@H](O[C@H]2C[C@H](N)[C@H](O)[C@H](C)O2)C1)C(=O)c1c(OC)cccc1C3=O`, the outcome with K562 [1], in the assay with K562 [2] and with K562 [4] was Active. Also, the IC50 in the assay with U2OS is 237 nM; with K562 [3] it was 42 nM; with MEL-JUSO [5] it was 372 nM.
As to `COc1cccc2c1C(=O)c1c(O)c3c(c(O)c1C2=O)C[C@@](O)(C(=O)CO)C[C@@H]3O[C@H]1C[C@H](N2CCOCC2)[C@H](O)[C@H](C)O1`, the outcome in the assay on K562 [1], in the assay on K562 [2] and in the assay with K562 [4] was inactive. In addition, the figures for the concentration for half-maximal inhibition (IC50) in the assay with U2OS, in the assay on K562 [3] and with MEL-JUSO [5] were 77 nM, 64 nM and 51 nM, respectively. In addition, the result with MEL-JUSO [6] was Active.
In the case of `COc1cccc2c1C(=O)c1c(O)c3c(c(O)c1C2=O)C[C@@](O)(C(=O)CO)C[C@@H]3O[C@H]1C[C@H](N=[N+]=[N-])[C@H](O)[C@H](C)O1`, the outcome in the assay on K562 [1], in the assay on K562 [2], in the assay on K562 [4] and with MEL-JUSO [6] was Active. The figures for the concentration for half-maximal inhibition (IC50) in the assay with U2OS, with K562 [3] and with MEL-JUSO [5] were 10000 nM, 84 nM and 1220 nM, respectively.
Turning to `CC[C@@]1(O)C[C@H](O[C@H]2C[C@H](N(C)C)[C@H](O[C@H]3C[C@H](O)[C@H](O[C@H]4CCC(=O)[C@H](C)O4)[C@H](C)O3)[C@H](C)O2)c2c(cc3c(c2O)C(=O)c2c(O)cccc2C3=O)[C@H]1C(=O)OC` [ACLARUBICIN], the result with K562 [1], in the assay with K562 [2] and in the assay on K562 [4] was inactive. The results for the IC50 in the assay on U2OS, with K562 [3] and in the assay with MEL-JUSO [5] were 209 nM, 31 nM and 99 nM, respectively.
As for `COc1cccc2c1C(=O)c1c(O)c3c(c(O)c1C2=O)C[C@@](O)(CCO)C[C@@H]3O[C@H]1C[C@H](N(C)C)[C@H](O)[C@H](C)O1`, the outcome with K562 [1], in the assay with K562 [2] and in the assay on K562 [4] was inactive. In addition, the IC50 was found to be 4210 nM in the assay with U2OS, 1620 nM with K562 [3] and 2870 nM with MEL-JUSO [5]. In addition, in the assay on MEL-JUSO [6], the outcome was Active.
As for `CC(=O)[C@]1(O)Cc2c(O)c3c(c(O)c2[C@@H](O[C@H]2C[C@H](N(C)C)[C@H](O[C@H]4C[C@H](O)[C@H](O[C@H]5CCC(=O)[C@H](C)O5)[C@H](C)O4)[C@H](C)O2)C1)C(=O)c1ccccc1C3=O`, the outcome in the assay on K562 [1], in the assay with K562 [2] and with K562 [4] was inactive. For the same molecule, the concentration for half-maximal inhibition (IC50) in the assay on U2OS is 12 nM; in the assay on K562 [3], 20 nM; with MEL-JUSO [5], 8 nM.
Turning to `COc1cccc2c1C(=O)c1c(O)c3c(c(O)c1C2=O)C[C@@](O)(C(=O)CO)C[C@@H]3O[C@H]1C[C@H](O)[C@H](O)[C@H](C)O1` [HYDROXYRUBICIN], the outcome in the assay on K562 [1], with K562 [2], in the assay with K562 [4] and in the assay with MEL-JUSO [6] was Active. The IC50 with U2OS worked out at 6790 nM; in the assay with K562 [3], 856 nM; in the assay with MEL-JUSO [5], 1900 nM.
With `COc1cccc2c1C(=O)c1c(O)c3c(c(O)c1C2=O)C[C@@](O)(C(=O)CO)C[C@@H]3O[C@H]1C[C@H](N(C)C)[C@H](O[C@H]2C[C@H](O)[C@H](O[C@H]3CCC(=O)[C@H](C)O3)[C@H](C)O2)[C@H](C)O1` (single isomer, unassigned), the outcome in the assay on K562 [1], with K562 [2] and in the assay with K562 [4] was inactive. Moreover, the IC50 in the assay with U2OS turned out to be 11 nM; in the assay on K562 [3], 19 nM. The outcome with MEL-JUSO [6] was Active.
As for `CC[C@]1(O)Cc2c(O)c3c(c(O)c2[C@@H](O[C@H]2C[C@H](N(C)C)[C@H](O)[C@H](C)O2)C1)C(=O)c1c(OC)cccc1C3=O`, the outcome with K562 [1], in the assay on K562 [2] and in the assay with K562 [4] was inactive. In addition, the IC50 came out at 1360 nM with U2OS, 1180 nM in the assay with K562 [3] and 1810 nM in the assay with MEL-JUSO [5]. In addition, the outcome with MEL-JUSO [6] was Active.
Regarding `COc1cccc2c1C(=O)c1c(O)c3c(c(O)c1C2=O)C[C@@](O)(C(=O)CO)C[C@@H]3O[C@H]1C[C@H](N2CCCC2)[C@H](O)[C@H](C)O1`, the result in the assay on K562 [1], in the assay with K562 [2] and with K562 [4] was inactive. Further, the concentration for half-maximal inhibition (IC50) in the assay on U2OS turned out to be 122 nM; with K562 [3] it was 172 nM; with MEL-JUSO [5] it was 73 nM. Also, the outcome with MEL-JUSO [6] was Active.
Turning to `COc1cccc2c1C(=O)c1c(O)c3c(c(O)c1C2=O)C[C@@](O)(C(=O)CO)C[C@@H]3O[C@H]1C[C@H](O)[C@H](N(C)C)[C@H](C)O1`, the values for the half-maximal inhibitory concentration (IC50) with U2OS, with K562 [3] and in the assay on MEL-JUSO [5] were 285 nM, 129 nM and 433 nM, respectively. For the same molecule, the outcome with MEL-JUSO [6] was Active.
For `COc1cccc2c1C(=O)c1c(O)c3c(c(O)c1C2=O)C[C@@](O)(C(=O)CO)C[C@@H]3O[C@H]1CC[C@H](O)[C@H](C)O1`, the result with K562 [1], in the assay with K562 [2], with K562 [4] and in the assay with MEL-JUSO [6] was Active. The 50% inhibitory concentration (IC50) in the assay on U2OS came to 10000 nM; with K562 [3] it was 1620 nM; in the assay on MEL-JUSO [5] it was 2430 nM.
Regarding `COc1cccc2c1C(=O)c1c(O)c3c(c(O)c1C2=O)C[C@@](O)(C(=O)CO)C[C@@H]3O[C@H]1C[C@H](O)[C@H](N)[C@H](C)O1`, the outcome with K562 [1], in the assay with K562 [2] and in the assay with K562 [4] was Active. Also, the IC50 stood at 1120 nM with U2OS, 381 nM in the assay with K562 [3] and 998 nM in the assay on MEL-JUSO [5].
Take `CC(=O)[C@]1(O)Cc2c(O)c3c(c(O)c2[C@@H](O[C@H]2C[C@H](N)[C@H](O)[C@H](C)O2)C1)C(=O)c1ccccc1C3=O` [IDARUBICIN]: the IC50 in the assay with U2OS stood at 24 nM; with MEL-JUSO [5], 89 nM.
With `COc1cccc2c1C(=O)c1c(O)c3c(c(O)c1C2=O)C[C@@](O)(C(=O)CO)C[C@@H]3O[C@H]1C[C@H](N2CCC2)[C@H](O)[C@H](C)O1`, the outcome in the assay with K562 [1], in the assay with K562 [2] and in the assay with K562 [4] was inactive. Also, the values for the IC50 in the assay with U2OS, with K562 [3] and in the assay on MEL-JUSO [5] were 159 nM, 379 nM and 297 nM, respectively. Moreover, the result with MEL-JUSO [6] was Active.
With `COc1cccc2c1C(=O)c1c(O)c3c(c(O)c1C2=O)C[C@@](O)(C(=O)CO)C[C@@H]3O[C@H]1C[C@H](N)[C@H](O)[C@H](C)O1` [DOXORUBICIN], the results for the 50% inhibitory concentration (IC50) in the assay with U2OS and with MEL-JUSO [5] were 339 nM and 523 nM, respectively. In addition, in the assay with MEL-JUSO [6], the outcome was Active.
`COc1cccc2c1C(=O)c1c(O)c3c(c(O)c1C2=O)C[C@@](O)(CCO)C[C@@H]3O[C@H]1C[C@H](N)[C@H](O)[C@H](C)O1` [13-DEOXYDOXORUBICIN]: the outcome in the assay with K562 [1], in the assay on K562 [2] and with K562 [4] was Active. For the same molecule, the half-inhibitory concentration (IC50) was determined as 891 nM in the assay on U2OS, 1790 nM with K562 [3] and 1150 nM in the assay on MEL-JUSO [5].
With `COc1cccc2c1C(=O)c1c(O)c3c(c(O)c1C2=O)C[C@@](O)(C(=O)CO)C[C@@H]3O[C@H]1C[C@H](N2CCCCC2)[C@H](O)[C@H](C)O1`, the outcome in the assay on K562 [1], in the assay on K562 [2] and with K562 [4] was inactive. In addition, the half-maximal inhibitory concentration (IC50) with U2OS was determined as 105 nM; with K562 [3] it was 195 nM; in the assay on MEL-JUSO [5], 78 nM. The result in the assay with MEL-JUSO [6] was Active.
As to `CC[C@@]1(O)C[C@H](O[C@H]2C[C@H](N(C)C)[C@H](O)[C@H](C)O2)c2c(O)c3c(c(O)c2[C@H]1C(=O)OC)C(=O)c1cccc(O)c1C3=O`, the outcome in the assay on K562 [1], in the assay with K562 [2] and in the assay with K562 [4] was inactive. Further, the concentration for half-maximal inhibition (IC50) with U2OS was determined as 1130 nM; with K562 [3], 1100 nM; in the assay on MEL-JUSO [5] it was 835 nM.
As for `CC(=O)[C@]1(O)Cc2c(O)c3c(c(O)c2[C@@H](O[C@H]2C[C@H](N)[C@H](O[C@H]4C[C@H](O)[C@H](O[C@H]5CCC(=O)[C@H](C)O5)[C@H](C)O4)[C@H](C)O2)C1)C(=O)c1ccccc1C3=O`, the result in the assay on K562 [1], with K562 [2] and in the assay with K562 [4] was Active. The IC50 worked out at 376 nM in the assay with U2OS, 230 nM in the assay with K562 [3] and 680 nM in the assay with MEL-JUSO [5].

What is called IC50 is the concentration that inhibits the measured activity by half. The low end stands for greater potency, the high end for weaker potency.

The record behind these values is ChEMBL document CHEMBL5360645, “Re-Exploring the Anthracycline Chemical Space for Better Anti-Cancer Compounds” (J Med Chem, 2023).
